Compounds with a hit are over-represented: about 3.5% of the library has one in this group of screens.
MrgX1 agonist = agonists of human MrgX1 receptor, primary screen, HEK293 cells, Fluo-4 calcium flux. Mas-related G-protein coupled receptor member X1 (Homo sapiens), Q96LB2. Fluo-4 calcium fluorescence, agonist mode; stronger effect = higher value. B-score at 10 µM. 310,000 tested, 0.44% active;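 active = calcium response B-score plate-corrected fluorescence ratio at least 3 library SD, with starting fluorescence B-score inside 5 SD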
Target sequence (Q96LB2 whole entry, looked up): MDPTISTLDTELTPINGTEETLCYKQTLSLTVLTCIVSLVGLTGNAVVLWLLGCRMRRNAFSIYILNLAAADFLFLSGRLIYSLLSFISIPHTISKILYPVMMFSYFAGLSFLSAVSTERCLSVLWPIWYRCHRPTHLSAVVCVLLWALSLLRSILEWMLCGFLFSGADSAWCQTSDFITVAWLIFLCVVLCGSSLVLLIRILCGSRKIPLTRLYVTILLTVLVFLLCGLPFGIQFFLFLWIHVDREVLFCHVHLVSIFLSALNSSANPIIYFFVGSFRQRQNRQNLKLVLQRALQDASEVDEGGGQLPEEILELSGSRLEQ
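Test system: HEK293 cells stably expressing human MrgX1 receptor; Input: fifteen thousand cells per well; Dosing: compound delivered in addition one of three; Schedule: overnight seeding, then 1 h dark dye loading; Technique: Fluo-4 NW calcium fluorescence; Measure: B-scored fluorescence response ratio; Controls: positive and negative controls per plate.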
RGS4 act = RGS4 potentiators or activators, primary screen, cell-based, HEK293 M3R inducible RGS4, calcium flux; carbachol calcium flux Fluo4; stronger effect = lower value; B-score at 10 µM; 310,000 tested, 0.92% active;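 active = B-score of the integrated calcium signal more than 4 SD below the library mean, with starting fluorescence not abnormally high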;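 note: negative B-score means reduced calcium response which marks RGS4 activation or potentiation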
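Test system: HEK293 cells with stable M3R and inducible RGS4; also added: carbachol at ECmax as muscarinic agonist stimulus; schedule: dye loading 30 min 37 °C, buffer rest 30 min RT; technique: kinetic calcium fluorescence imaging with Fluo4-AM dye, 2 µM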
MrgX1 PAM = positive allosteric modulators of MrgX1, primary screen, HEK293 cells, Fluo-4 calcium flux | Mas-related G-protein coupled receptor member X1 (Homo sapiens), Q96LB2 | FDSS; stronger effect = higher value | B-score at 10 µM | 310,000 tested, 0.63% active | AID 588675, 2011;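 active = plate-corrected calcium response at least 3 library SD above typical, normal starting fluorescence, not activating the receptor alone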;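 note: compound read alongside a low EC10 to EC30 dose of BAM8-22 agonist; peak minus trough fluorescence over baseline measured at the second addition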
MrgX1 antag = antagonists of human MrgX1 receptor, primary screen, HEK293 cells, Fluo-4 calcium flux; B-score at 10 µM; AID 588676, 2011; Mas-related G-protein coupled receptor member X1 (Homo sapiens), Q96LB2; 310,000 tested, 1.3% active; BAM8-22 antagonism; stronger effect = lower value;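 active = calcium-response B-score plate-corrected more than 3 library SD below zero, starting fluorescence within 5 deviations, no agonist response on first addition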;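 note: peak minus trough fluorescence over baseline after final BAM8-22 challenge near maximal dose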
RGS4 inh = RGS4 inhibitors, primary screen, cell-based, HEK293 M3R inducible RGS4, calcium flux. 310,000 tested, 0.45% active. Fluo-4 calcium flux; stronger effect = higher value; triggered by carbachol at its EC20. Regulator of G-protein signaling 4 (Homo sapiens), P49798. AID 463165, 2010. B-score at 10 µM;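 active = B-score, a plate-corrected calcium signal, over three deviations above library mean, with baseline fluorescence within five deviations of library mean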;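 note: RGS4 expression induced by doxycycline in cells with stable M3 receptor; B-score is computed from the integrated fluorescence ratio over baseline after carbachol; higher B-score means a larger calcium signal and so more RGS4 inhibition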
Target sequence (P49798 whole entry, looked up): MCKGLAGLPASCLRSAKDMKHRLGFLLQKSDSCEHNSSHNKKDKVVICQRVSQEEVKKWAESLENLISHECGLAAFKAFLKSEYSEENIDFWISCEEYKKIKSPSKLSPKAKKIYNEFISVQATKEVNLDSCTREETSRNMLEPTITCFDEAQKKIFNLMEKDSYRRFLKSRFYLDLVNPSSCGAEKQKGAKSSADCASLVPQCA
RGS4 block valid = enhanced carbachol calcium response, M3R/RGS4 cells, RGS4 inhibitor project, cell-based, validation screen, HEK293 M3R/RGS4, calcium flux; shares compounds with RGS4 inh; carbachol calcium Fluo-4 fluorescence; carbachol added at its EC20; 0 = buffer wells, 100 = carbachol control; calcium response, % at 10 µM; 1,700 tested, 65% active;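 active = duplicate-averaged calcium response above the buffer-only control mean plus 5 SD of those controls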;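 note: integrated fluorescence ratio F max minus min over baseline F0; higher response in RGS4-induced cells means RGS4 inhibition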
RGS4 uninduced = carbachol calcium response in non-induced M3R cells, confirmation, counter-screen for RGS4 inhibitor project, cell-based, HEK293 M3R | shares compounds with RGS4 inh | carbachol calcium Fluo-4; submaximal (EC20) carbachol stimulus; buffer wells 0%, carbachol control wells 100% | activity (percent), % at 10 µM | 1,900 tested, 20% active; call rule not given here;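 note: RGS4 induction absent so cells express M3R without RGS4; higher means more calcium signal and flags a non-specific hit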
M3R basal Ca ctr = second RGS4 inhibitor counter-screen in uninduced cells lacking carbachol; shares compounds with RGS4 inh; HEK293 M3R/RGS4 non-induced, Fluo-4 calcium, no carbachol; normalised: buffer wells 0%, carbachol wells 100%; calcium response (agonist-mode artifact), % at 10 µM; 1,900 tested, 22% active; AID 493001;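 active = duplicate-averaged calcium rise in uninduced cells above buffer wells' mean plus 5 SD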
An asterisk follows results filed as active; i = inactive; / = no result shown.

SMILES	MrgX1 agonist	RGS4 act	MrgX1 PAM	MrgX1 antag	RGS4 inh	RGS4 block valid	RGS4 uninduced	M3R basal Ca ctr
CCCN(CC1CC1)C(=O)CSc1nnc(-c2cc(-c3cccs3)nc3ccccc23)o1	i	i	i	i	i	/	/	/
NC1C2CN(c3nc4c(cc3F)c(=O)c(C(=O)O)cn4-c3ccc(F)cc3F)CC12 (stereo not drawn)	i	i	i	i	i	/	/	/
CCCCC1=CC2=C(c3ccco3)C(=O)C(C)(OC(=O)c3ccc(OC)cc3)C(=O)C2=CN1CCN1CCOCC1 (stereo not drawn)	i	i	i	i	i	i	i	i
COC(=O)c1c(NC(=O)CC2SC(N)=NC2=O)sc2c1CCCC2 (stereo not drawn)	i	i	i	i	i	/	/	/
Cc1cccc(/C(N)=N/OC(=O)c2ccc(Br)o2)c1	i	i	i	i	5.2*	i	i	i
COC(=O)CCCC1=CC2=C(c3ccccc3)C(=O)C(C)(OC(=O)C3CCCC3)C(=O)C2=CN1Cc1ccc(OC)cc1 (stereo not drawn)	i	i	i	i	i	/	/	/
COc1ccc(Cl)c(Cn2c(NCCCO)nc3c2c(=O)n(C)c(=O)n3C)c1	i	i	i	i	i	/	/	/
N#C/C(=C\c1cccc(O)c1)C(=O)N1CCCCC1	i	i	i	i	6.3*	8.0%*	i	9.0%*
Brc1ccc(-c2ccc(/C=N/Nc3nc(N4CCOCC4)nc(N4CCOCC4)n3)o2)cc1	i	i	i	i	i	/	/	/
O=C(NCc1ccc(F)cc1)c1ccc(S(=O)(=O)Nc2cccc(C(F)(F)F)c2)cc1	i	i	i	i	5.2*	16%*	i	18%*
Cc1cc(-c2nnc(CCC(=O)N(C)C(C)c3cccs3)o2)no1 (stereo not drawn)	i	i	i	i	i	/	/	/
CCCCC1=CC2=C(c3ccco3)C(=O)C(C)(OC(=O)c3ccc(OC)cc3)C(=O)C2=CN1CCOC (stereo not drawn)	i	i	i	i	4.9*	22%*	34%*	i
CCCn1nnc(NCc2ccc(OCc3cccs3)c(OC)c2)n1	i	i	i	i	i	/	/	/
CC(/C=C/c1ccc(N(C)C)cc1)=N\N=C(/N)SC1CC(=O)N(c2ccc(C(=O)O)cc2)C1=O (stereo not drawn)	i	i	i	i	i	/	/	/
Cc1ccccc1NC(=O)C(=Cc1ccc(C(=O)O)cc1)C(=O)Nc1ccccc1C	/	i	/	/	10*	53%*	i	i
COc1ccc(N2C(=O)/C(=C/c3ccc([N+](=O)[O-])cc3)C=C2c2ccccc2)cc1	i	i	i	i	i	/	/	/
COc1ccccc1NC(=O)c1cnc(SCC(=O)NCC2CCCO2)n(C)c1=O (stereo not drawn)	i	i	i	i	5.4*	9.0%*	i	i
Cc1ccc(S(=O)(=O)CC(=O)Nc2nc(-c3ccccc3)cs2)cc1	i	i	i	i	i	/	/	/
Cc1ccc(NC(=O)c2nc[nH]c2C(=O)N[C@@H](C)c2ccccc2)cc1	i	i	i	i	5.7*	29%*	i	i
O=C(/C=C/c1ccncc1)c1ccc2c(c1)OCCO2	i	i	i	i	7.5*	32%*	i	i
CCOc1ccc(C(=O)Nc2nnc(NC(=S)Nc3ccccc3)s2)cc1	i	i	i	i	4.9*	10%*	i	i
COc1cccc(/C=N/NC(=O)CSc2ccccc2C)c1OC	i	i	i	i	i	i	i	i
Cc1nn(-c2ccccc2)c2c1C(c1ccc([N+](=O)[O-])cc1)C(C#N)=C(N)O2 (stereo not drawn)	i	i	i	i	i	/	/	/
O=C(Nc1ccccc1)C(Cl)C(=O)c1ccccc1 (stereo not drawn)	i	i	i	i	9.1*	30%*	38%*	i
COc1ccc(C(c2c(C)[nH]n(-c3ccccc3)c2=O)c2c(C)[nH]n(-c3ccccc3)c2=O)cc1OC	i	i	i	i	i	/	i	i
SMILES	MrgX1 agonist	RGS4 act	MrgX1 PAM	MrgX1 antag	RGS4 inh	RGS4 block valid	RGS4 uninduced	M3R basal Ca ctr
COc1ccc(OCC(=O)N(Cc2sccc2C)C2CCS(=O)(=O)C2)cc1 (stereo not drawn)	i	i	i	i	i	/	/	/
Cc1nc2ccccn2c1C(=O)N/N=C/c1ccccc1	i	i	i	i	i	/	/	/
COC(=O)c1sc(N2C(=O)C(O)=C(C(=O)c3ccc(C)o3)C2c2cc(OC)ccc2OC)nc1C (stereo not drawn)	i	i	i	i	7.3*	46%*	47%*	i
CSCCC(NS(=O)(=O)c1ccccc1F)C(=O)Nc1cccc(C)n1 (stereo not drawn)	i	i	i	i	i	/	/	/
OCC1OC(n2cnc3c(NCCc4ccccc4)ncnc32)C(O)C1O (stereo not drawn)	i	i	i	i	6.4*	29%*	68%*	i
Cc1ccc(S(=O)(=O)N(C)C)cc1NC(=S)N1CCN(Cc2ccc3c(c2)OCO3)CC1	i	i	i	i	i	/	/	/
Cc1ccc(N(CC(=O)NCc2ccc(F)cc2)S(=O)(=O)c2cccs2)cc1	i	i	i	i	i	/	/	/
CC(=O)Nc1ccc(Nc2cc(C(C)C)nc3c(-c4ccccc4)c(C)nn23)cc1	i	i	i	i	7.2*	41%*	60%*	i
CCn1c(=O)c(=O)[nH]c2cc(C(=O)N3CCN(c4ccccc4F)CC3)ccc21	i	i	i	i	i	/	/	/
O=C(Nc1cccc(F)c1)/C(=C\c1cccnc1)NC(=O)c1ccco1	i	i	i	i	i	/	/	/
COc1ccc(/C=C2\CCC/C(=C\C=N\N(C)C)C2=O)cc1	i	i	i	i	i	/	/	/
CC1CCCN(CCCOc2ccc(Br)cc2Cl)C1 (stereo not drawn)	i	i	i	i	i	/	/	/

Source: PubChem (Johns Hopkins Ion Channel Center)
